Three compounds from BindingDB's records for doi:10.1021/jm010408m (University of Missouri-Columbia, 2002) can be followed below.

Melanocyte-stimulating hormone receptor, sequence (Q01727 whole entry): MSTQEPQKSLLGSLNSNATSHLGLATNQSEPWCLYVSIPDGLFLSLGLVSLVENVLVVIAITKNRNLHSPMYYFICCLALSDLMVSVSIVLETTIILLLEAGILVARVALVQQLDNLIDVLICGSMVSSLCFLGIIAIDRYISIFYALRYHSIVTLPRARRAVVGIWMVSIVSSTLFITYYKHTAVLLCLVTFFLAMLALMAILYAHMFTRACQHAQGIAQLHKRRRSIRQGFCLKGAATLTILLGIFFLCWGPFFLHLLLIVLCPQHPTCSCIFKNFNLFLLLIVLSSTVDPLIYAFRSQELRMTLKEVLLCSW

The test concerns the target Melanocyte-stimulating hormone receptor (Mus musculus, UniProt Q01727). Briefly: In vitro binding affinity for the melanoma receptor was determined in the murine melanoma B16/F1 cell line. A digest of the protocol:
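Competitive displacement on B16/F1 cells seeded at 0.2 million/well and attached overnight. They were rinsed twice with PBS/0.2% BSA and lysed in 1.0 M NaOH. Cell-bound radioactivity was counted and IC50 fitted.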
For `CC(=O)NC(CCCCNC(=O)CN1CCN(CC(=O)O)CCN(CC(=O)O)CCN(CC(=O)O)CC1)C(=O)NC1[S][ReH]23([OH])[S]C(C(=O)NC(CCCCNC(=O)OCc4ccccc4)C(=O)N4CCCC4C(=O)NC(C(N)=O)C(C)C)NC(=O)C(Cc4c[nH]c5ccccc45)NC(=O)C(CCCNC(=N)N)NC(=O)[C@H](Cc4ccccc4)NC(=O)C(Cc4cnc[nH]4)NC(=O)C(CCC(=O)O)NC(=O)C([S]2)[N]3C1=O` (stereo partly drawn) [Ac-Lys(DOTA)-ReCCEHdFRWCKPV-NH2], the concentration for half-maximal inhibition (IC50) worked out at 3.3 nM. Regarding `CC(C)C(NC(=O)C1CCCN1C(=O)C(CCCCN)NC(=O)C1NC(=O)C(Cc2c[nH]c3ccccc23)NC(=O)C(CCCNC(=N)N)NC(=O)[C@H](Cc2ccccc2)NC(=O)C(Cc2cnc[nH]2)NC(=O)C(CCC(=O)O)NC(=O)C2[S][ReH]3([OH])([S]1)[S]C(NC(=O)CN1CCN(CC(=O)O)CCN(CC(=O)O)CCN(CC(=O)O)CC1)C(=O)[N]23)C(N)=O` (stereo partly drawn) [DOTA-ReCCEHdFRWCKPV-NH2], the IC50 was determined as 1.2 nM. Compound `CC(C)C(NC(=O)C1CCCN1C(=O)C(CCCNC(=N)N)NC(=O)C1NC(=O)C(Cc2c[nH]c3ccccc23)NC(=O)C(CCCNC(=N)N)NC(=O)[C@H](Cc2ccccc2)NC(=O)C(Cc2cnc[nH]2)NC(=O)C(CCC(=O)O)NC(=O)C2[S][ReH]3([OH])([S]1)[S]C(NC(=O)CN1CCN(CC(=O)O)CCN(CC(=O)O)CCN(CC(=O)O)CC1)C(=O)[N]23)C(N)=O` (stereo partly drawn) [DOTA-ReCCEHdFRWCRPV-NH2] displayed an IC50 of 2.1 nM.

What is called IC50 is the point on the concentration scale where inhibition reaches its midpoint. Read a low IC50 as greater potency.
